This is a sample that favours compounds with a hit; in the whole collection about 5.8% have one here.
ROMK primary: ROMK potassium channel modulators, primary screen, cell-based, thallium flux, MLSMR library. ATP-sensitive inward rectifier potassium channel 1 (Homo sapiens), P48048. B-score at 10 µM. AID 1918, 2009. Tet-inducible ROMK, thallium flux fluorescence; actives lie on both sides. 130,000 compounds, 2% hits;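 active means signal ratio slope over the read window, or its plate-corrected B-score, at least 3 SD from the plate mean, either direction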;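 further: B-score of the F/F0 ratio slope over 7 to 12 s after thallium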
NCF1 inh: p47phox/p22phox peptide binding inhibitors, primary screen, biochemical, uHTS, NADPH oxidase regulatory subunit; fluorescence polarization, 2 h; inhibition, % at 24.7 µM; 220,000 compounds, 0.53% hits;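 active means inhibition above about 30%, limit read from the data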
Target sequence (P14598 whole entry, looked up): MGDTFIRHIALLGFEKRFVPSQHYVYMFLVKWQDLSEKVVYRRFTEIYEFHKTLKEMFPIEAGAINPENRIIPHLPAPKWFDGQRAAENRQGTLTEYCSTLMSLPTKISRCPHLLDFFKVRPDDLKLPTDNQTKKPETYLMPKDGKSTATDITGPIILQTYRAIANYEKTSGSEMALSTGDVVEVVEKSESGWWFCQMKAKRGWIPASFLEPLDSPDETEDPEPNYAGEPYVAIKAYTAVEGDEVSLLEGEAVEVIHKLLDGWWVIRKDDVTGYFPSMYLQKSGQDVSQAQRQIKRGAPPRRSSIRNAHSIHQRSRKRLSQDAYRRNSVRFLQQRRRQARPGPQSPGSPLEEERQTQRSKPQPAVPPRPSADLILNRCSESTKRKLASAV
WT yeast gro inh: growth inhibition of WT strain, primary screen, mitochondrial fusion inhibitor project, WT and mutant strains, chemical genetic | AID 1362, 2008 | mitochondrial fusion phenotypic screen | 190,000 compounds, 2.1% hits | inhibition, % at 10 µM; in the data active means inhibition above about 58%; tested in S. cerevisiae
Cl transport mod: KCC2 cotransporter modulators, thallium flux, primary screen, cell-based, HEK293 KCC2, FluoZin-2 fluorescence, MLSMR; AID 1456, 2008; KCC2 cells, thallium flux FluoZin-2 fluorescence; B-score of Tl+ flux slope (higher = more flux/activation; lower = inhibition) at 10 µM; 190,000 compounds, 2.2% hits; Solute carrier family 12 member 5 (Homo sapiens), Q9H2X9;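 active means thallium flux slope and its plate-corrected score both differing from the plate sample mean at a set confidence after two filtering rounds, in either direction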;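 further: slope of fluorescence scaled to starting intensity during 10 to 20 s after thallium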
14-3-3 Bad PPI: inhibitors of 14-3-3 zeta/Bad binding, primary screen, biochemical, TR-FRET, bovine 14-3-3 zeta; 14-3-3 protein zeta/delta (Bos taurus), P63103; TR-FRET 14-3-3zeta/Dy647-pBad peptide displacement, 1 h; inhibition, % at 21.7 µM; 220,000 compounds, 0.71% hits;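 active means inhibition above about 70%, limit read from the data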
Target sequence (P63103 whole entry, looked up): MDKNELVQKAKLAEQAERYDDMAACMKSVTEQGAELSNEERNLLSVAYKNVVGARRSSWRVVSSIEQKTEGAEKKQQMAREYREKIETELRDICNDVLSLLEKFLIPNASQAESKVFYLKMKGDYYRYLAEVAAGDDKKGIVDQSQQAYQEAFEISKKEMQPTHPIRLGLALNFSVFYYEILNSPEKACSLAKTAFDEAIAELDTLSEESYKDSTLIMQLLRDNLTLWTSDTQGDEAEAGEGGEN
RBBP9 inhibitor: human RBBP9 inhibitors, primary screen, biochemical, fluorescence polarization, FP-Rh probe, HTS; recombinant RBBP9; inhibition, % at 7.94 µM; 220,000 compounds, 0.2% hits; AID 1515, 2009;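 active means inhibition above the campaign mean of all tested compounds plus 3 SD, cut at about 14% in these data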
Target sequence (O75884 whole entry, looked up): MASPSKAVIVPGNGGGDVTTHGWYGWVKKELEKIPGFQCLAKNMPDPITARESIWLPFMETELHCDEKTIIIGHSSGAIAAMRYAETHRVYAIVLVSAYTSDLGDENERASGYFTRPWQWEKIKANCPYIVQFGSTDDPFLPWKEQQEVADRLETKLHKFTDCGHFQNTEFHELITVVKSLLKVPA
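Test system: recombinant human RBBP9. Quantity: 2.5 µM RBBP9 dispensing solution, before mixing. Detection: FP readout at 525/598 nm. Reagent: Serine-hydrolase probe FP-Rh, 375 nM pre-mixing. Measure: % inhibition. Control set: DMSO-treated enzyme wells and wells lacking RBBP9. Buffer or medium: Tris-NaCl-Pluronic buffer, pH 8.0. Times: preincubation 30 min plus labeling 45 min at 25 °C.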
KCC2 sec1: KCC2 modulators in sodium-free buffer, confirmation, cell-based, HEK293 KCC2, thallium flux, secondary assay; shares compounds with Cl transport mod; FluoZin2 fluorescence; active compounds read high; normalised thallium flux (F/F0 slope) at 10 µM; 3,700 compounds, 15% hits;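 active means thallium flux slope above the same plate's solvent-only control mean plus 3 SD; inconclusive means the two replicate wells disagree; inactive means no significant difference from solvent-only control wells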
KCC2 bumet counter: thallium flux persisting under bumetanide in KCC2 cells, confirmation, counter-screen for KCC2 modulator project, cell-based, HEK293 KCC2, FluoZin2, secondary assay 3 | normalized thallium flux at 10 µM | HEK293-KCC2 + bumetanide/ouabain; active compounds read high | 3,700 compounds, 49% hits | shares compounds with Cl transport mod;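 active means thallium entry rate above the same plate's blocked-transporter control wells by more than 3 SD; inconclusive means the two repeat wells disagree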;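 further: raw slope of fluorescence over initial fluorescence between 10 and 20 s after thallium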
KCC2 secondary2: KCC2 modulators without ouabain present, confirmation, cell-based, HEK293 KCC2, thallium flux, FluoZin2, secondary assay 2. shares compounds with Cl transport mod. thallium flux FluoZin2 fluorescence; actives lie on both sides; F/F0 rise rate, 10–20 s post-thallium. normalized thallium flux at 10 µM. 3,700 compounds, 23% hits;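 active means thallium flux slope more than 3 SD above or below the plate's solvent-only control mean, mostly below; inconclusive means the two repeat wells disagreed; inactive means no significant shift from solvent-only controls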
HEK293 Tl flux: thallium flux modulation in parental HEK cells, confirmation, counter-screen for KCC2 modulator project, cell-based, counterscreen 1; thallium flux rate (normalised fluorescence) at 10 µM; shares compounds with Cl transport mod; HEK293 parental cells, thallium flux FluoZin2, ouabain; baseline-ratio fluorescence slope, 10–20 s after thallium; 3,700 compounds, 46% hits;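 active means thallium flux rate significantly above the same plate's solvent-only control wells, beyond their mean plus 3 SD; inconclusive means the two replicate wells gave conflicting results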
KCC2 ouabain: KCC2 inhibitors and activators, ouabain retest, confirmation, HEK-KCC2 cells; shares compounds with Cl transport mod; HEK293-KCC2, thallium flux FluoZin2 fluorescence; bidirectional: low = inhibitor, high = activator; raw Tl+ flux slope (below DMSO = inhibition, above = activation) at 10 µM; 3,700 compounds, 48% hits; AID 1717, 2009;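 active means thallium flux slope beyond 3 SD from same-plate DMSO control mean in most replicates, usually higher, sometimes lower; inconclusive means repeat tests gave conflicting results; inactive means no significant difference from controls in most replicates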;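 further: slope of initial-normalized fluorescence between seconds 10 and 20 after thallium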
HEK counter2: native HEK Tl+ uptake effects, second counter-screen – HEK cells, counterscreen 2, counter-screen for KCC2 modulator project, confirmation; shares compounds with Cl transport mod; HEK293 parental, thallium flux FluoZin-2 fluorescence slope; thallium flux slope at 10 µM; 3,700 compounds, 33% hits; AID 1718, 2009;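 active means thallium flux slope above the same plate's solvent-control mean plus 3 SD in both duplicate wells; inconclusive means duplicate wells that disagreed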;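 further: run without ouabain in cells lacking the KCC2 cotransporter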
Large screens that a line does not name were inactive (follow-up assays come after a bar, where shown).

CN1/C(=C\C(=O)COc2ccc3c(c2)OCO3)C(C)(C)c2ccccc21	Cl transport mod -4 (no result: ROMK primary) | KCC2 sec1 inactive | KCC2 bumet counter inactive | KCC2 secondary2 0.025 | HEK293 Tl flux inactive | KCC2 ouabain inconclusive | HEK counter2 inactive
Cn1c(-c2ccccc2)c(C(=O)CCl)c2ccccc21	Cl transport mod -3.9 | KCC2 sec1 inactive | KCC2 bumet counter inactive | KCC2 secondary2 inactive | HEK293 Tl flux 0.0051 | KCC2 ouabain 0.016 | HEK counter2 0.0091
Cc1occc1C(=O)NN1C(=O)C2C3CCC(O3)C2C1=O (stereo unspecified)	none
Cc1oc(-c2ccccc2)nc1C(=O)Nc1nccs1	Cl transport mod 7.7 (no result: ROMK primary) | KCC2 sec1 inactive | KCC2 bumet counter 0.016 | KCC2 secondary2 inactive | HEK293 Tl flux 0.0097 | KCC2 ouabain inactive | HEK counter2 0.012
Oc1ccccc1/C=N/NC(=S)NC1CC2CCC1C2 (stereo unspecified)	Cl transport mod 15 (no result: ROMK primary, WT yeast gro inh) | KCC2 sec1 inactive | KCC2 bumet counter 0.037 | KCC2 secondary2 inactive | HEK293 Tl flux 0.016 | KCC2 ouabain 0.03 | HEK counter2 inconclusive
CC(C)NC(=S)N/N=C/c1sc(N2CCCCC2)nc1-c1cccs1	Cl transport mod 3.1 | KCC2 sec1 inactive | KCC2 bumet counter 0.011 | KCC2 secondary2 inactive | HEK293 Tl flux 0.0099 | KCC2 ouabain inactive | HEK counter2 inactive
O=C(NN=C1CCCC1)c1ccccc1OCc1ccc(Cl)cc1	none
CCSc1nnc(NC(=O)[C@H](C)NC(=O)c2ccccc2Cl)s1	none
O=C(O)c1ccccc1-c1ccccc1C(=O)NCc1cccc(C(F)(F)F)c1	none
CCn1c2ccccc2c2nnc(NN)nc21	none
C=CCn1c(O)c(N=NC(=S)Nc2ccccc2C)c2cc(S(=O)(=O)N3CCOCC3)ccc21	Cl transport mod 14 | KCC2 sec1 0.013 | KCC2 bumet counter 0.072 | KCC2 secondary2 inactive | HEK293 Tl flux 0.02 | KCC2 ouabain inactive | HEK counter2 0.015
CCCCNS(=O)(=O)c1ccc2nc(-c3cccs3)cc(C(=O)NCC(OC)OC)c2c1	none
COc1ccc(C2c3sc(=O)[nH]c3SC3C(=O)N(c4ccccc4)C(=O)C32)cc1 (stereo unspecified)	Cl transport mod -5.9 (no result: ROMK primary) | KCC2 sec1 inactive | KCC2 bumet counter 0.0087 | KCC2 secondary2 0.022 | HEK293 Tl flux 0.0097 | KCC2 ouabain 0.011 | HEK counter2 inactive
O=C(Cn1nc(-c2ccc(Cl)cc2)ccc1=O)N1CCN(c2ccccc2)CC1	none (no result: Cl transport mod) | KCC2 sec1 inactive | KCC2 bumet counter inactive | KCC2 secondary2 inactive | HEK293 Tl flux inactive | KCC2 ouabain inconclusive | HEK counter2 inactive
O=C(Nc1cccc(C(=O)O)c1)/C(=C\c1ccc2c(c1)OCO2)NC(=O)c1ccc(Br)cc1	none
C=C1N(c2ccccc2)C(=O)OC1(C)C	none (no result: ROMK primary)
Cc1ccc(C(=O)OCC(=O)Nc2ccc(N(C)C)cc2)cc1NC(=O)c1ccco1	none
Cc1cc(C)c2[nH]c(O)c(N=NC3=NC(=O)CS3)c2c1	none (no result: WT yeast gro inh)
C=CCn1c(-c2cc(-c3ccc(C)cc3)nc3ccccc23)n[nH]c1=S	Cl transport mod 36 | KCC2 sec1 0.015 | KCC2 bumet counter 0.11 | KCC2 secondary2 inactive | HEK293 Tl flux 0.031 | KCC2 ouabain 0.052 | HEK counter2 0.012
CCOC(=O)C1(CCCc2ccccc2)CCN(C(=O)Cn2nc(C)nc2C)CC1	none (no result: ROMK primary, WT yeast gro inh)
O=C(NC1CCCC1)c1ccccc1OCc1ccccc1	Cl transport mod -3.64 | KCC2 sec1 inactive | KCC2 bumet counter inconclusive | KCC2 secondary2 inactive | HEK293 Tl flux 0.00474 | KCC2 ouabain 0.0152 | HEK counter2 inactive
O=C(Nc1ccc(F)cc1)c1ccc(CSc2ccccc2)o1	Cl transport mod -3.4 (no result: ROMK primary) | KCC2 sec1 inactive | KCC2 bumet counter inactive | KCC2 secondary2 inactive | HEK293 Tl flux inactive | KCC2 ouabain 0.015 | HEK counter2 inactive
O=C(CSc1nnnn1Cc1ccccc1)c1ccccc1	Cl transport mod -3.2 (no result: ROMK primary) | KCC2 sec1 inactive | KCC2 bumet counter inactive | KCC2 secondary2 inactive | HEK293 Tl flux inactive | KCC2 ouabain inconclusive | HEK counter2 inactive
CCN(CC)CCCOc1ccc(C)cc1Br	none (no result: Cl transport mod) | KCC2 sec1 inactive | KCC2 bumet counter inactive | KCC2 secondary2 inactive | HEK293 Tl flux inconclusive | KCC2 ouabain inactive | HEK counter2 inactive
CC(C)C(NC(=O)c1ccccc1)C(=O)NCCc1ccccc1 (stereo unspecified)	none
S=c1[nH]c(-c2ccccc2)cn1/N=C/c1cccs1	Cl transport mod 18 (no result: ROMK primary, WT yeast gro inh) | KCC2 sec1 0.023 | KCC2 bumet counter 0.036 | KCC2 secondary2 inactive | HEK293 Tl flux 0.016 | KCC2 ouabain 0.029 | HEK counter2 0.016
CC(/C=C/c1ccco1)=N\NC(=O)c1cc(Cl)ccc1O	Cl transport mod 13 | KCC2 sec1 0.016 | KCC2 bumet counter 0.026 | KCC2 secondary2 inactive | HEK293 Tl flux inconclusive | KCC2 ouabain 0.032 | HEK counter2 inactive
O=C(COC(=O)c1cc(S(=O)(=O)N2CCOCC2)ccc1O)NCC1CCCO1 (stereo unspecified)	none (no result: Cl transport mod) | KCC2 sec1 inactive | KCC2 bumet counter inactive | KCC2 secondary2 inactive | HEK293 Tl flux inactive | KCC2 ouabain inactive | HEK counter2 inactive
